Drawing on ChEMBL document CHEMBL1821682, “Synthesis of new 2'-deoxy-2'-fluoro-4'-azido nucleoside analogues as potent anti-HIV agents” (Eur J Med Chem, 2011), this text covers EC50 and IC50 for three compounds.

The subject of assay [1] is Human immunodeficiency virus 1. In words: Antiviral activity against NRTI-resistant Human immunodeficiency virus 1 35764-2 harboring reverse transcriptase V75I, F77L, F116Y and Q151M mutant infected in human TZM-bl cells assessed as reduction in relative luminescence units after 48 hrs by luciferase reporter gene assay. It counts as functional, organism-based. The settings on record: Human immunodeficiency virus 1, 35764-2, TZM-bl. Put shortly: (§1)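 Panel of eleven NRTI-resistant strains from the NIH Reagent Program plus wild-type NL4-3; highest concentration tested 40,000 nM. EC50 = concentration inhibiting HIV by 50%, averaged from at least two separate experiments.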
In general terms: A reporter such as luciferase makes a cellular process visible.

For assay [2], the system named is HepG2. In words: Cytotoxicity activity against human HepG2 by CellTiter-Glo luminescent cell viability assay. In kind it is cell-based. The essentials:
(§2)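 CellTiter-Glo luminescent viability assay quantifying ATP in metabolically active cells; PBMC were PHA-activated. Highest concentration tested 140 μM. IC50 = concentration inhibiting cell growth by 50%, averaged from at least three separate experiments.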
A general note: In ATP-based viability assays light output follows the ATP content of the culture.

Assay [3] concerns Human immunodeficiency virus 1. Nature of the assay: Antiviral activity against NRTI-resistant Human immunodeficiency virus 1 7324-4 harboring reverse transcriptase M41L, K70R, T215F and K219E mutant infected in human TZM-bl cells assessed as reduction in relative luminescence units after 48 hrs by luciferase reporter gene assay. It counts as functional, organism-based. Particulars: Human immunodeficiency virus 1, 7324-4, TZM-bl. Put shortly:
as §1

Assay [4] deals with Human immunodeficiency virus 1. Nature of the assay: Antiviral activity against NRTI-resistant Human immunodeficiency virus 1 7324-1 harboring reverse transcriptase M41L, D67N, K70R, T215F, K219E and T69N mutant infected in human TZM-bl cells assessed as reduction in relative luminescence units after 48 hrs by luciferase reporter gene assay. The settings on record: Human immunodeficiency virus 1, 7324-1, TZM-bl. It counts as functional, organism-based. The essentials:
as §1

The test system of assay [5] is HEK-293T. Nature of the assay: Cytotoxicity activity against human 293T by CellTiter-Glo luminescent cell viability assay. In kind it is cell-based. The essentials:
as §2

Assay [6] has as its system Human immunodeficiency virus 1. Nature of the assay: Antiviral activity against NRTI-resistant Human immunodeficiency virus 1 7303-3 harboring reverse transcriptase M41L, D67N, L210W, T215Y, T69D, E44D and V118I mutant infected in human TZM-bl cells assessed as reduction in relative luminescence units after 48 hrs by luciferase reporter gene assay. In kind it is functional, organism-based. The settings on record: Human immunodeficiency virus 1, 7303-3, TZM-bl. Put shortly:
as §1

In assay [7] the test system is Human immunodeficiency virus 1. Nature of the assay: Antiviral activity against vesicular stomatitis virus G-pseudotyped Human immunodeficiency virus 1 NL4-3 infected in human MT2 cells assessed as inhibition of viral replication after 48 hrs by luciferase activity reporter gene assay. In kind it is functional, organism-based. The essentials: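 Pseudovirus made by Ca3(PO4)2 co-transfection of 293 cells with env-deficient pNL4-3.luc.R−E− and VSV-G plasmid; supernatant harvested 48 h, 0.45 μm filtered. MT-2 cells (1.2×10⁵/well) pre-incubated with compound 15 min, then infected; solvent-only control. After 48 h cells lysed and luciferase measured; EC50 from dose-dependent inhibition, averaged from at least two experiments.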

Assay [8] relates to MT4. In words: Cytotoxicity activity against human MT4 by CellTiter-Glo luminescent cell viability assay. It counts as cell-based. Put shortly:
as §2

The test system of assay [9] is Human immunodeficiency virus 1. Nature of the assay: Antiviral activity against Human immunodeficiency virus 1 NL4-3 harboring reverse transcriptase K101E mutant infected in human TZM-bl cells assessed as reduction in relative luminescence units after 48 hrs by luciferase reporter gene assay. In kind it is functional, organism-based. The settings on record: Human immunodeficiency virus 1, NL4-3, TZM-bl.

The test system of assay [10] is Human immunodeficiency virus 1. In words: Antiviral activity against NNRTI-resistant Human immunodeficiency virus 1 RTMDR infected in human TZM-bl cells assessed as reduction in relative luminescence units after 48 hrs by luciferase reporter gene assay. It counts as functional, organism-based.
The subject of assay [11] is Human immunodeficiency virus 1. In words: Antiviral activity against NRTI-resistant Human immunodeficiency virus 1 4755-5 harboring reverse transcriptase M41L, D67N, L210W, T215Y, M184V, T69D, E44D and V118I mutant infected in human TZM-bl cells assessed as reduction in relative luminescence units after 48 hrs by luciferase reporter gene assay. In kind it is functional, organism-based. The settings on record: Human immunodeficiency virus 1, 4755-5, TZM-bl. Put shortly:
as §1

In assay [12] the test system is Human immunodeficiency virus 1. In words: Antiviral activity against NRTI-resistant Human immunodeficiency virus 1 6463-13 harboring reverse transcriptase M41L, D67N, L210W, T215Y, M184V and V118I mutant infected in human TZM-bl cells assessed as reduction in relative luminescence units after 48 hrs by luciferase reporter gene assay. It counts as functional, organism-based. Particulars: Human immunodeficiency virus 1, 6463-13, TZM-bl. The essentials: as §1

For assay [13], the system named is Human immunodeficiency virus 1. Nature of the assay: Antiviral activity against NRTI-resistant Human immunodeficiency virus 1 7295-1 harboring reverse transcriptase D67N, K70R, T215F, K219Q, M184V and T69N mutant infected in human TZM-bl cells assessed as reduction in relative luminescence units after 48 hrs by luciferase reporter gene assay. It counts as functional, organism-based. The settings on record: Human immunodeficiency virus 1, 7295-1, TZM-bl. The essentials: as §1

Assay [14] concerns Human immunodeficiency virus 1. In words: Antiviral activity against […] infected in human TZM-bl cells assessed as reduction in relative luminescence units after 48 hrs by luciferase reporter gene assay. It counts as functional, organism-based. The settings on record: Human immunodeficiency virus 1, NL4-3, TZM-bl. Put shortly: as §1

Assay [15] relates to PBMC. In words: Cytotoxicity activity against human PBMC by CellTiter-Glo luminescent cell viability assay. In kind it is cell-based. The essentials:
as §2

The test system of assay [16] is Human immunodeficiency virus 1. In words: Antiviral activity against NRTI-resistant Human immunodeficiency virus 1 29129-2 harboring reverse transcriptase M41L, D67N, L210W, T215Y and M184V mutant infected in human TZM-bl cells assessed as reduction in relative luminescence units after 48 hrs by luciferase reporter gene assay. In kind it is functional, organism-based. The settings on record: Human immunodeficiency virus 1, 29129-2, TZM-bl. Put shortly:
as §1

Assay [17] relates to Human immunodeficiency virus 1. Nature of the assay: Antiviral activity against Human immunodeficiency virus 1 NL4-3 infected in human TZM-bl cells assessed as reduction in relative luminescence units after 48 hrs by luciferase reporter gene assay. The settings on record: Human immunodeficiency virus 1, NL4-3, TZM-bl. In kind it is functional, organism-based.
Assay [18] relates to Human immunodeficiency virus 1. Nature of the assay: Antiviral activity against NRTI-resistant Human immunodeficiency virus 1 10076-4 harboring reverse transcriptase M41L, T215Y and M184V mutant infected in human TZM-bl cells assessed as reduction in relative luminescence units after 48 hrs by luciferase reporter gene assay. The settings on record: Human immunodeficiency virus 1, 10076-4, TZM-bl. In kind it is functional, organism-based. The essentials: as §1

In assay [19] the test system is Human immunodeficiency virus 1. In words: Antiviral activity against NRTI-resistant Human immunodeficiency virus 1 1617-1 harboring reverse transcriptase K70G, M184V, T69K, V75I, F77L, F116Y and Q151M mutant infected in human TZM-bl cells assessed as reduction in relative luminescence units after 48 hrs by luciferase reporter gene assay. It counts as functional, organism-based. The settings on record: Human immunodeficiency virus 1, 1617-1, TZM-bl. Put shortly: as §1

Assay [20] in a line: Cytotoxicity activity against human ACH2 by CellTiter-Glo luminescent cell viability assay. The settings on record: ACH-2. The essentials: as §2
Assay [21] can be described thus: Cytotoxicity activity against human TZM-bl by CellTiter-Glo luminescent cell viability assay. In kind it is cell-based. The essentials: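 Viable TZM-bl cells (HeLa-derived) quantified by luminescent ATP read-out after exposure to compound, tested up to a top concentration of 140 μM. IC50 taken as the concentration that inhibits cell growth by 50%, averaged from at least three separate experiments.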

In assay [22] the test system is Human immunodeficiency virus 1. Nature of the assay: Antiviral activity against NRTI-resistant Human immunodeficiency virus 1 56252-1 harboring reverse transcriptase K70R, V75I, F77L, F116Y, Q151M and K65R mutant infected in human TZM-bl cells assessed as reduction in relative luminescence units after 48 hrs by luciferase reporter gene assay. The settings on record: Human immunodeficiency virus 1, 56252-1, TZM-bl. It counts as functional, organism-based. The essentials: as §1

SMILES strings stand for the structures.

The EC50 is the midpoint of the concentration-response curve. For orientation: IC50 means the point on the concentration scale where inhibition reaches its midpoint.

Consider `[N-]=[N+]=N[C@]1(CO)O[C@@H](n2ccc(N)nc2=O)[C@@H](F)[C@@H]1O`, for which the EC50 in assay [1] came out at 0.42 nM; in assay [3], 0.735 nM; in assay [4], 0.595 nM; in [6] it was 0.56 nM; in [7] (mt2), 0.13 nM; in [9] it was 0.15 nM. The EC50 was 0.11 nM in assay [10]; more than 40000 nM in assay [11]; more than 40000 nM in assay [12]; more than 40000 nM in assay [13]; 0.318 nM in [14]; more than 40000 nM in [16]. The EC50 in assay [17] is 0.086 nM; in assay [18], more than 40000 nM; in assay [19], 32.2 nM; in assay [22], 0.525 nM. For the same compound, the IC50 in assay [2] was more than 140000 nM; in assay [5], more than 140000 nM; in assay [8], 120 nM; in assay [15] it was 150 nM; in assay [20], 110 nM; in assay [21], more than 140000 nM.

In the case of `Cc1cn([C@H]2C[C@H](N=[N+]=[N-])[C@@H](CO)O2)c(=O)[nH]c1=O` [ZIDOVUDINE], the EC50 in assay [7] (Human immunodeficiency virus 1, NL4-3, MT2, 48 h) was determined as 47 nM.

On to `[N-]=[N+]=N[C@]1(CO)O[C@@H](n2ccc(N)nc2=O)[C@@H](F)[C@@H]1O` [RO-0622], for which the EC50 in [7] (mt2) is 0.3 nM.
